From BindingDB's records for doi:10.1016/j.bmcl.2005.03.058 (Wyeth Research, 2005) come the findings set out here.

For assay [1], the target named is UDP-N-acetylglucosamine 1-carboxyvinyltransferase (Escherichia coli (strain K12), UniProt P0A749). In words: Inhibitory concentration against MurA enzyme in Escherichia coli. The essentials:
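Enzyme preincubated with inhibitor 10 min at 37 °C before substrates were added. Reaction ran 30 min at 37 °C and was stopped with malachite green reagent (0.03% malachite green, 1.4% ammonium molybdate, 1.3 N HCl) for phosphate read-out.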

The target of assay [2] is T1, UDP-N-acetylenolpyruvoylglucosamine reductase (Staphylococcus aureus, UniProt P61431).
T1 sequence (P61431 whole entry): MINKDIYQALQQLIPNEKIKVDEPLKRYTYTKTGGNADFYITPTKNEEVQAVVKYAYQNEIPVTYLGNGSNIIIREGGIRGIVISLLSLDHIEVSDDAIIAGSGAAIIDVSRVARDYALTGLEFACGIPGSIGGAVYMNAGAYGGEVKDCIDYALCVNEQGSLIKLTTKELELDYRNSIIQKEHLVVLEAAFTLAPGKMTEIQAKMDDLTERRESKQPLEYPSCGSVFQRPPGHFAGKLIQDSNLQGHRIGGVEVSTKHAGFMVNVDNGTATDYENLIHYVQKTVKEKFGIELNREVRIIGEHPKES
In words: Inhibitory concentration against MurB enzyme in Staphylococcus aureus. The essentials:
(§1)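 Enzyme (20 nM) preincubated 20 min with inhibitor, then substrates added to final 50 µM EP-UNAG and 100 µM NADPH. Activity followed spectrophotometrically. At least six inhibitor concentrations between 1.5 and 50 µM per compound. IC50 from sigmoid Hill curve fit (0–100).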

In assay [3] the target is T2, UDP-N-acetylenolpyruvoylglucosamine reductase (Escherichia coli (strain K12), UniProt P08373).
T2 sequence (P08373 whole entry): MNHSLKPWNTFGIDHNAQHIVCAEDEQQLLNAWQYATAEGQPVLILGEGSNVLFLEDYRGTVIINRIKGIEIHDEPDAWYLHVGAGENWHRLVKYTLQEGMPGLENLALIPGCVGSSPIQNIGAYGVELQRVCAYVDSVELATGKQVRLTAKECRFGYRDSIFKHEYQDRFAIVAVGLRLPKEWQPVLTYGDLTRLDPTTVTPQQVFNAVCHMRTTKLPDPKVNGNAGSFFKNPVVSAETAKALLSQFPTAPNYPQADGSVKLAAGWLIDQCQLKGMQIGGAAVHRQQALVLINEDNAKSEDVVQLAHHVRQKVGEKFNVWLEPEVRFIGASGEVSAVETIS
In words: Inhibitory concentration against MurB enzyme in Escherichia coli. The essentials: as §1

Chain of UDP-N-acetylglucosamine 1-carboxyvinyltransferase (P0A749 whole entry): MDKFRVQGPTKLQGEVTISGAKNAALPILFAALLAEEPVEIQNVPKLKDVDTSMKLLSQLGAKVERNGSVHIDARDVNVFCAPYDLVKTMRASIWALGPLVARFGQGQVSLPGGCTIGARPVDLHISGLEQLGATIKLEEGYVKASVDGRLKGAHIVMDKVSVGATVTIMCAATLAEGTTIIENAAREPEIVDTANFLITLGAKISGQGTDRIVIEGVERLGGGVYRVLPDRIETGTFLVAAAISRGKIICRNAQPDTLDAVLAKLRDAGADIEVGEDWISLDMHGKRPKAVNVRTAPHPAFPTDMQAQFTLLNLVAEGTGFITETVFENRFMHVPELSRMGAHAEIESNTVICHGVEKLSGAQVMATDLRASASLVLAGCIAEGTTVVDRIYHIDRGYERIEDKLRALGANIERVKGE

Broadly, the IC50 is the concentration that inhibits the measured activity by half. Read a high IC50 as a need for much substance. For `CCN(CCc1c(O)n(-c2ccc(Cl)cc2)n(-c2ccc(Cl)cc2)c1=O)Cc1ccccc1` [4-[2-(Benzyl-ethyl-amino)-ethyl]-1,2-bis-(4-chloro-phenyl)-pyrazolidine-3,5-dione], the IC50 in assay [1], in assay [2] and in assay [3] was > 50 µM in each case.

As for `COc1cccc(Cc2c(O)n(-c3ccc(Cl)cc3)n(-c3ccc(Cl)cc3)c2=O)c1` [1,2-Bis-(4-chloro-phenyl)-4-(3-methoxy-benzyl)-pyrazolidine-3,5-dione], the IC50 in assay [1] is > 50 µM; in assay [3] it was 50 µM.

For `CCN(CC)CCc1c(O)n(-c2ccc(Cl)cc2)n(-c2ccc(Cl)cc2)c1=O` [1,2-Bis-(4-chloro-phenyl)-4-(2-diethylamino-ethyl)-pyrazolidine-3,5-dione], the IC50 in assay [1] and in assay [3] was > 50 µM each time.

With `O=c1c(Cc2ccccc2)c(O)n(-c2ccc(Cl)cc2)n1-c1ccc(Cl)cc1` [4-Benzyl-1,2-bis-(4-chloro-phenyl)-pyrazolidine-3,5-dione], the IC50 in assay [1] and in assay [3] was > 50 µM each time.

For `CCC(CC)Cc1c(O)n(-c2ccc(Cl)cc2)n(-c2ccc(Cl)cc2)c1=O` [1,2-Bis-(4-chloro-phenyl)-4-(2-ethyl-butyl)-pyrazolidine-3,5-dione], the results for the IC50 in assay [1] and in assay [3] were > 50 µM and 50 µM, respectively.

With `O=c1c(Cc2ccccc2Cl)c(O)n(-c2ccc(Cl)cc2)n1-c1ccc(Cl)cc1` [4-(2-Chloro-benzyl)-1,2-bis-(4-chloro-phenyl)-pyrazolidine-3,5-dione], the IC50 in assay [1], in assay [2] and in assay [3] was > 50 µM in each case.
